From ChEMBL document CHEMBL4765445, “Structure-activity relationship study of novel quinazoline-based 1,6-naphthyridinones as MET inhibitors with potent antitumor efficacy” (Eur J Med Chem, 2020)
pIC50: −log10 of the molar value. Blank lines part the entries; values can stand above or below the compound they belong to.

Columns and labels:
[1] = molecular target: T1, Hepatocyte growth factor receptor (Homo sapiens, UniProt P08581); assay: Inhibition of recombinant MET kinase domain (unknown origin)
T1 sequence (P08581 whole entry, the tested form may be a part): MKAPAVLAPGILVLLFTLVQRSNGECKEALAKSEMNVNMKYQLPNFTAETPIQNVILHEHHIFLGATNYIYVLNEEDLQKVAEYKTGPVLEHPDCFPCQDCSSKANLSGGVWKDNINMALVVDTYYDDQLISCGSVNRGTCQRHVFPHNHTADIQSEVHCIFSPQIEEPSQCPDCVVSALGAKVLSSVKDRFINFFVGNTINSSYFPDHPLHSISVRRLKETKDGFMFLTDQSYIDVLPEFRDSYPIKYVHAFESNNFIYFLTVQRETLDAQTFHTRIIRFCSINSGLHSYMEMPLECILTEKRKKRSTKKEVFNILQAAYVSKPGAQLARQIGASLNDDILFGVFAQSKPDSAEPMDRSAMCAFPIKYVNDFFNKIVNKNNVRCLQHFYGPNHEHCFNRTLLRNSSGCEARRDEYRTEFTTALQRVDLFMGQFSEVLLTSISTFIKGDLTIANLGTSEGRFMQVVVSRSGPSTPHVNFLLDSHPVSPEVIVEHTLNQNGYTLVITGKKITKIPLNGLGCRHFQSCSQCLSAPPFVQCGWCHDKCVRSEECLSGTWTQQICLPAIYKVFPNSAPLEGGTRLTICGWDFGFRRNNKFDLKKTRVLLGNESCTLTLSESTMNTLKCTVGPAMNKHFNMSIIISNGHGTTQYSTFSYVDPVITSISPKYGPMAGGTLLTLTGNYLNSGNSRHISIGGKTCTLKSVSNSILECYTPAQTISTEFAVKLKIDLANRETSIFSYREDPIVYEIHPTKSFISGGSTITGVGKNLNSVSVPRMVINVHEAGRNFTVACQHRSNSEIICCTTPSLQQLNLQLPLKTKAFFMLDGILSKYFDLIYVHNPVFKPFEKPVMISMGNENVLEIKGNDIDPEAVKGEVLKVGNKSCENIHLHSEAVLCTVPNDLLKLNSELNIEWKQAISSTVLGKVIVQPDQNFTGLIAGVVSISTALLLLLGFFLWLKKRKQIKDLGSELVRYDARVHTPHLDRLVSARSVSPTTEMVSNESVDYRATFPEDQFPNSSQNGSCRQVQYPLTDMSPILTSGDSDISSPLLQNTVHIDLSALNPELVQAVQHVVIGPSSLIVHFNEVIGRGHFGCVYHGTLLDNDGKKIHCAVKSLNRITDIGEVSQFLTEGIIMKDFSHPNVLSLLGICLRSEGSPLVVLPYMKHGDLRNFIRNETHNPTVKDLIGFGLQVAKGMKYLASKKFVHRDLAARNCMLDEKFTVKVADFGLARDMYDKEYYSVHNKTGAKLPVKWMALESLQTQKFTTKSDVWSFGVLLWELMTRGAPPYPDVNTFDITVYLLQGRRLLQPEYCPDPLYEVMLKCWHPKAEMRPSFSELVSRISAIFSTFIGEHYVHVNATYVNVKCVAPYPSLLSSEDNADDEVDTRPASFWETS

[2] = Half life in human liver microsomes; type: ADME, Microsome
[3] = molecular target: Vascular endothelial growth factor receptor 2 (Homo sapiens, UniProt P35968); assay: Inhibition of recombinant VEGFR2 kinase domain (unknown origin)
Sequence of Vascular endothelial growth factor receptor 2 (P35968 whole entry, the tested form may be a part): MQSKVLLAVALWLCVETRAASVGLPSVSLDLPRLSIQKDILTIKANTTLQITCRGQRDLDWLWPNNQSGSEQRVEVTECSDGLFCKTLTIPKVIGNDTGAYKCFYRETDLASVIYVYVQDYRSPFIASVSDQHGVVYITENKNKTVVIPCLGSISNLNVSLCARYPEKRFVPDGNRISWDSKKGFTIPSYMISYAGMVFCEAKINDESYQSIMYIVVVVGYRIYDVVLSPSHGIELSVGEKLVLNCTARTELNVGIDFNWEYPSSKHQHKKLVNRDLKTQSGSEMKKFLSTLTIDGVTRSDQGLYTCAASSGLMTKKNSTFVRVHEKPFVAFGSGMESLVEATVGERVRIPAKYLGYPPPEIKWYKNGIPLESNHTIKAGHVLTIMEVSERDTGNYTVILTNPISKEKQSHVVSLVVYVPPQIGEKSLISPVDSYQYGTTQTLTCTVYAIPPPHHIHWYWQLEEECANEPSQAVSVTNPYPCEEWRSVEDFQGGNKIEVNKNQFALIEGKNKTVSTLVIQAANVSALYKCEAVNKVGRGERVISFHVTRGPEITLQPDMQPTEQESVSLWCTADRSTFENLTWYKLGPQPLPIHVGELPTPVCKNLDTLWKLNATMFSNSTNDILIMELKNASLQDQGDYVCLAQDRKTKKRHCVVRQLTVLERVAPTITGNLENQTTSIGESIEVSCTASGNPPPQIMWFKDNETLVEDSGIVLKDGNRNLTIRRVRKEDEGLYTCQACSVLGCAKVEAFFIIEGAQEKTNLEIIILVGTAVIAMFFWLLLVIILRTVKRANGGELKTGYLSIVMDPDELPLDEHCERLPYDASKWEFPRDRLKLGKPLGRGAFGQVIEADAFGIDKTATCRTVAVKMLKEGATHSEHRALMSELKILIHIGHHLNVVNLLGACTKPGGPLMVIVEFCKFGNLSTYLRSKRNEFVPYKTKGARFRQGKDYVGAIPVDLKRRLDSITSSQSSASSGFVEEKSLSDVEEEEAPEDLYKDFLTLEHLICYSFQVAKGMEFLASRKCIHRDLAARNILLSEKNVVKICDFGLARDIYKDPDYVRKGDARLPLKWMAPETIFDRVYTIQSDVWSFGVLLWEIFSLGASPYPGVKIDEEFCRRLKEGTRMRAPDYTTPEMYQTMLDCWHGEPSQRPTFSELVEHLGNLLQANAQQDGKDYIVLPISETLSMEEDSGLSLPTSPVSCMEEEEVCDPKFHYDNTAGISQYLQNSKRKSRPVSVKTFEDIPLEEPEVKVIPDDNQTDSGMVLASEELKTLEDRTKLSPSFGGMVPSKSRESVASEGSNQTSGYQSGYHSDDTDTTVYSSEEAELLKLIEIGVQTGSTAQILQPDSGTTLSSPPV
Outline: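 In vitro kinase assay using purified recombinant VEGFR-2 kinase domain; IC50 determined.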

[4] = molecular target: T1, Hepatocyte growth factor receptor; assay: Inhibition of MET in human MKN-45 cells assessed as reduction in HGF-mediated autophosphorylation; type: cell-based
[5] = molecular target: T2, Receptor-type tyrosine-protein kinase FLT3 (Homo sapiens, UniProt P36888); assay: Inhibition of FLT3 (unknown origin)
T2 sequence (P36888 whole entry): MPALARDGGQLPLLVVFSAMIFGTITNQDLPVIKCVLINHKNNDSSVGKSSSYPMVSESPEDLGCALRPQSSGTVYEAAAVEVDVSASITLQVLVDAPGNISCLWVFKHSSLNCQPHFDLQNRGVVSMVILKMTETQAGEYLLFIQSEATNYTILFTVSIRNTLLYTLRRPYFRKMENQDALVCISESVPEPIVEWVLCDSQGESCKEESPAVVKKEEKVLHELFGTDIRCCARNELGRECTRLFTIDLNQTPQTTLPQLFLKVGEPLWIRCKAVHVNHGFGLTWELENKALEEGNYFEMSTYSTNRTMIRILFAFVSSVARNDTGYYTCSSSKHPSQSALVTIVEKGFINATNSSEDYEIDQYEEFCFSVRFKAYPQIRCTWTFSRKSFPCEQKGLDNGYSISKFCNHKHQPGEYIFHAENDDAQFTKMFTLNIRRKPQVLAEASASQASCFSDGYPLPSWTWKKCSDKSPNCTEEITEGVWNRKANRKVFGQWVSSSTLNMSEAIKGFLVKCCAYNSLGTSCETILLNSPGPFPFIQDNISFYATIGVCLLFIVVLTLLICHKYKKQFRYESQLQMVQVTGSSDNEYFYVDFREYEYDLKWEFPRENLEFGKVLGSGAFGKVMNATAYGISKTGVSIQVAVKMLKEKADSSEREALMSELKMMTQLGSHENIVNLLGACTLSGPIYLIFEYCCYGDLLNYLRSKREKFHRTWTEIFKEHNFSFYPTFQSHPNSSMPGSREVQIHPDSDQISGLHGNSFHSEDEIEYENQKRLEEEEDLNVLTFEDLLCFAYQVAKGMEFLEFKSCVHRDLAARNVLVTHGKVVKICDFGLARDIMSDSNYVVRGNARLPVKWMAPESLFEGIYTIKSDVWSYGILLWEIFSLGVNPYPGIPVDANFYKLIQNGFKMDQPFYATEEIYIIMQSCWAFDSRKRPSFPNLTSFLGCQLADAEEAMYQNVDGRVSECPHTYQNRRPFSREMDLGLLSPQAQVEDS

[6] = molecular target: Platelet-derived growth factor receptor beta (Homo sapiens, UniProt P09619); assay: Inhibition of PDGFRbeta (unknown origin)
Sequence of Platelet-derived growth factor receptor beta (P09619 whole entry): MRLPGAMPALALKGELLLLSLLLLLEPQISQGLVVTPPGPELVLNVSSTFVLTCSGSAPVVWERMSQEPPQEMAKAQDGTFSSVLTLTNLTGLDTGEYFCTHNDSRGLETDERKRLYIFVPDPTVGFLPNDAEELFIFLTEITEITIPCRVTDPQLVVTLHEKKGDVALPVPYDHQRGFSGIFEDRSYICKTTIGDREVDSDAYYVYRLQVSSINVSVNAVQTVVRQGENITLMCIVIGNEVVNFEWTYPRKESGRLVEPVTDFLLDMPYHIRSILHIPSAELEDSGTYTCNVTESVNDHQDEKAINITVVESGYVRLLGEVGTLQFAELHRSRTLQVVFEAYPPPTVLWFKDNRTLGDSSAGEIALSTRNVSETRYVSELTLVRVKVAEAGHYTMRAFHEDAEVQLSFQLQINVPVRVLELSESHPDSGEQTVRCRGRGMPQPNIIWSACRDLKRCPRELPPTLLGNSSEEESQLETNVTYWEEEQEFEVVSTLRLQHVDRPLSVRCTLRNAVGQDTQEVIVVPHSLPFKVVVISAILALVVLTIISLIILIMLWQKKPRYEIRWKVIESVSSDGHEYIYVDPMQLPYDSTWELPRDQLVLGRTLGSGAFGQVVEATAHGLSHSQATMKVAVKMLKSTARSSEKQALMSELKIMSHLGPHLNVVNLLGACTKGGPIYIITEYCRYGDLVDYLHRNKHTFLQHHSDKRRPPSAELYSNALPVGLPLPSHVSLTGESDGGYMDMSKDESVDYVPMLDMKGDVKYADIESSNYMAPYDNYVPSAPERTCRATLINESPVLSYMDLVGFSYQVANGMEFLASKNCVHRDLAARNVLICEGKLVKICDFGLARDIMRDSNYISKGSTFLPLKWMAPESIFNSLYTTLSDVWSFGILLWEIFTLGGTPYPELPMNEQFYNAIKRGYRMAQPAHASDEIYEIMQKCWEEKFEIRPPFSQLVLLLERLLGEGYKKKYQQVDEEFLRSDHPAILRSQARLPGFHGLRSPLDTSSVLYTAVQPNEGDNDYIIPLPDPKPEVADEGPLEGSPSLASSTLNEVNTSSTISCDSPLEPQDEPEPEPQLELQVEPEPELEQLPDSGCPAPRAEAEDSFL

[7] = molecular target: Proto-oncogene tyrosine-protein kinase receptor Ret (Homo sapiens, UniProt P07949); assay: Inhibition of RET (unknown origin)
Homo sapiens = species: Homo sapiens; assay: Selectivity ratio of IC50 for recombinant VEGFR2 (unknown origin) to IC50 for recombinant MET (unknown origin)
Outline: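 In vitro enzyme assays used purified recombinant MET and VEGFR-2 kinase domains, each tested separately. IC50 values are in nM. The ratio divides the VEGFR-2 enzyme IC50 by the MET enzyme IC50.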

[8] = molecular target: T3, Tyrosine-protein kinase receptor UFO (Homo sapiens, UniProt P30530); assay: Inhibition of Axl (unknown origin)
T3 sequence (P30530 whole entry): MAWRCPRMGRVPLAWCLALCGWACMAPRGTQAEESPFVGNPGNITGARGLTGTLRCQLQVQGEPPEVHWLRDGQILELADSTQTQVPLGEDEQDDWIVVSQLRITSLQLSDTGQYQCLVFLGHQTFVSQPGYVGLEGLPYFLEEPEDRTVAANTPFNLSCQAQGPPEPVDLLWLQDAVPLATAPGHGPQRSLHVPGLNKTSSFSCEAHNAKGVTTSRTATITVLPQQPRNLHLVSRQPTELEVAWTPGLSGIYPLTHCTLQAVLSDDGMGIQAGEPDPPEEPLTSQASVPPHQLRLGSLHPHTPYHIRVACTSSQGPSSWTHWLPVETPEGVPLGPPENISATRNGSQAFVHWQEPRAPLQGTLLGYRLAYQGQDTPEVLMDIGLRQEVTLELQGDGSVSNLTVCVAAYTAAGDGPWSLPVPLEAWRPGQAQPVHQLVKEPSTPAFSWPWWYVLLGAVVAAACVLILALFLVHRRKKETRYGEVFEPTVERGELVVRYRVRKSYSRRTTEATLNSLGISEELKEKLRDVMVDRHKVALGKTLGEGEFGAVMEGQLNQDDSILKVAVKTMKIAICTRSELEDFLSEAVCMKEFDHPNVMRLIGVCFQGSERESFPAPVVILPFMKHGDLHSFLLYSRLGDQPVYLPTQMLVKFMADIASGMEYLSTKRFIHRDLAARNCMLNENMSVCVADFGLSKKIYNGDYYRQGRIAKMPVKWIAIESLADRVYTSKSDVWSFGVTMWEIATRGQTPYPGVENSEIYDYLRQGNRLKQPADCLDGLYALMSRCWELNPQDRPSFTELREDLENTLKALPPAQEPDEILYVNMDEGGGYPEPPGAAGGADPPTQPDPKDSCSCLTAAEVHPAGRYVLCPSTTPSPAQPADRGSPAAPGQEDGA

[9] = molecular target: Macrophage-stimulating protein receptor (Homo sapiens, UniProt Q04912); assay: Inhibition of Ron (unknown origin)
[10] = molecular target: Mast/stem cell growth factor receptor Kit (Homo sapiens, UniProt P10721); assay: Inhibition of c-KIT (unknown origin)
Sequence of Mast/stem cell growth factor receptor Kit (P10721 whole entry): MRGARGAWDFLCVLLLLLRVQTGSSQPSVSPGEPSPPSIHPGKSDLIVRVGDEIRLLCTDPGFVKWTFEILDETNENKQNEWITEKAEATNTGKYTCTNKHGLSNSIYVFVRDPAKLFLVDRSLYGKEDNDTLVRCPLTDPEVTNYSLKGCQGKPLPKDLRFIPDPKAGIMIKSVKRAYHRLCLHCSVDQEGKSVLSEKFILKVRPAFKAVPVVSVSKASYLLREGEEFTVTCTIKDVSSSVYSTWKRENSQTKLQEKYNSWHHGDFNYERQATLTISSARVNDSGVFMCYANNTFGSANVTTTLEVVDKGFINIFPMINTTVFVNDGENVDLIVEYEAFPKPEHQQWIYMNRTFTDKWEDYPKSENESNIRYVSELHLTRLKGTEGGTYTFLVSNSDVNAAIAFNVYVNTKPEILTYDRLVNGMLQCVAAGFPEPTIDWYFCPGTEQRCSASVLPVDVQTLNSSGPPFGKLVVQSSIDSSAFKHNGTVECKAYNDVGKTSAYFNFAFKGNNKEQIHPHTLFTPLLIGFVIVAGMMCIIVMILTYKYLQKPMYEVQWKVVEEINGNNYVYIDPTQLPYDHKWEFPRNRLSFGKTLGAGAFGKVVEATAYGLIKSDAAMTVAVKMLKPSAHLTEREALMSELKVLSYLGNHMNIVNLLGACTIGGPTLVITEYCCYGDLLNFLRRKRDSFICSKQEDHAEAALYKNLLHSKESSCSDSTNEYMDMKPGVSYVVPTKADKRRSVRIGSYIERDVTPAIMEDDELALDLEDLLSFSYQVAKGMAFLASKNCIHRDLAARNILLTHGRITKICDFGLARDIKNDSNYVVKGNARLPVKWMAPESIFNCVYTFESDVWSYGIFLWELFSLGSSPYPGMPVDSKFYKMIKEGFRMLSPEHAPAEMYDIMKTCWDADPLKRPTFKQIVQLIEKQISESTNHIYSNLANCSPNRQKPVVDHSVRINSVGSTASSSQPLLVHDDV

[11] = Apparent volume of distribution in rat at 5 mg/kg, iv; type: ADME, organism-based; conditions: in vivo, read-out: Vz
Outline: (§1)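 Rat pharmacokinetics used 10 mg/kg p.o. and 5 mg/kg i.v. with vehicle 70% PEG400-30% water. Plasma concentration–time curves gave Cmax, Tmax, T1/2, AUC0-∞, CL, Vz and oral bioavailability F. Values are the average of three animals.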

[12] = Apparent volume of distribution in rat at 10 mg/kg, po; type: ADME, organism-based; conditions: in vivo; outline: as §1
[13] = Half life in rat at 5 mg/kg, iv; type: ADME, organism-based; conditions: in vivo; outline: as §1
[14] = Cmax in nude mouse xenografted with human U-87 MG cells at 25 mg/kg, po administered once daily for 3 weeks; type: ADME, organism-based; parameters: route oral, dose 25 mg/kg, time 3 weeks; conditions: in vivo
Outline: (§2)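 PK/PD sampling was done within the U-87 MG nude-mouse xenograft study. Compound was given p.o. once daily for 21 days in 70% PEG-400/H₂O. Cmax and AUC0-t were measured in plasma.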

[15] = AUC (0 to t) in nude mouse xenografted with human U-87 MG cells at 75 mg/kg, po administered once daily for 3 weeks; type: ADME, organism-based; parameters: time 3 weeks, dose 75 mg/kg; conditions: in vivo
[16] = Cmax in nude mouse xenografted with human U-87 MG cells at 75 mg/kg, po administered once daily for 3 weeks; type: ADME, organism-based; parameters: route oral, time 3 weeks, dose 75 mg/kg; conditions: in vivo; outline: as §2
[17] = Clearance in rat at 5 mg/kg, iv; type: ADME, organism-based; conditions: in vivo; outline: as §1
U-87 MG [18] = assay: Antitumor activity against human U-87 MG cells xenografted in nude mouse assessed as tumor growth inhibition at 25 mg/kg, po administered once daily for 3 weeks; type: functional, U-87MG ATCC; conditions: 504 h, read-out: TGI
[19] = Half life in rat at 10 mg/kg, po; type: ADME, organism-based; conditions: in vivo; outline: as §1
U-87 MG [20] = assay: Antitumor activity against human U-87 MG cells xenografted in nude mouse assessed as tumor growth inhibition at 75 mg/kg, po administered once daily for 3 weeks relative to control; type: functional, U-87MG ATCC; conditions: 504 h, read-out: TGI
[21] = Oral bioavailability in rat at 10 mg/kg; type: ADME, organism-based; conditions: in vivo; outline: as §1
[22] = Tmax in rat at 10 mg/kg, po; type: ADME, organism-based; conditions: in vivo; outline: as §1
[23] = Cmax in rat at 10 mg/kg, po; type: ADME, organism-based; parameters: route oral, dose 10 mg/kg; conditions: in vivo; outline: as §1
[24] = AUC (0 to t) in nude mouse xenografted with human U-87 MG cells at 25 mg/kg, po administered once daily for 3 weeks; type: ADME, organism-based; parameters: time 3 weeks, dose 25 mg/kg; conditions: in vivo
[25] = Cmax in rat at 5 mg/kg, iv; type: ADME, organism-based; parameters: route intravenous, dose 5 mg/kg; conditions: in vivo; outline: as §1
[26] = Tmax in rat at 5 mg/kg, iv; type: ADME, organism-based; conditions: in vivo; outline: as §1
[27] = AUC (0 to infinity) in rat at 10 mg/kg, po; type: ADME, organism-based; parameters: time infinity, route oral, dose 10 mg/kg; conditions: in vivo
U-87 MG [28] = assay: Antitumor activity against human U-87 MG cells xenografted in po dosed nude mouse assessed as tumor growth inhibition administered once daily for 3 weeks; type: functional, U-87MG ATCC
[29] = Clearance in rat at 10 mg/kg, po; type: ADME, organism-based; conditions: in vivo; outline: as §1
[30] = AUC (0 to infinity) in rat at 5 mg/kg, iv; type: ADME, organism-based; parameters: time infinity, route intravenous, dose 5 mg/kg; conditions: in vivo

SMILES: COc1cc2c(Oc3ccc(Nc4nccc5[nH]cc(-c6ccc(F)cc6)c(=O)c45)cc3F)ncnc2cc1OCCN1CCOCC1
pIC50 [1]: 7.61

SMILES: COc1cc2ncnc(Oc3ccc(Nc4nccc5[nH]cc(-c6ccc(F)cc6)c(=O)c45)cc3F)c2cc1OCC(C)(C)O
half-life [2]: 4.17 h
pIC50 [1]: 8.10
pIC50 [3]: 7.28

SMILES: CCN(CC)CCCOc1cc2c(Oc3ccc(Nc4nccc5[nH]cc(-c6ccc(F)cc6)c(=O)c45)cc3F)ncnc2cc1OC
pIC50 [4]: 6.40
pIC50 [1]: 8.03
pIC50 [3]: 6.79

SMILES: O=c1c(-c2ccc(F)cc2)c[nH]c2ccnc(Nc3ccc(Oc4ncnc5cc6c(cc45)OCCOCCOCCO6)c(F)c3)c12
half-life [2]: 0.83 h
pIC50 [1]: 8.02
pIC50 [3]: 7.32

SMILES: COc1cc2c(Oc3ccc(Nc4nccc5[nH]cc(-c6ccc(F)cc6)c(=O)c45)cc3F)ncnc2cc1OCC(C)(C)O
pIC50 [1]: 7.19
pIC50 [3]: 7.03

SMILES: COc1cc2ncnc(Oc3ccc(Nc4nccc5[nH]cc(-c6ccc(F)cc6)c(=O)c45)cc3)c2cc1OC
Vd [11]: 0.2 L/kg
pIC50 [5]: 7.77
Vz [12]: 0.4 L/kg
half-life [2]: 10.4 h
half-life [13]: 14 h
pIC50 [6]: < 5.70
Cmax [14]: 12100 ng/mL
pIC50 [4]: 7.06
pIC50 [1]: 8.05
AUC(0-t) at 504 h [15]: 279 µg·h/mL
Cmax [16]: 16000 ng/mL
clearance [17]: 0.167 mL/min/kg
inhibition in vivo at 25 mg/kg (U-87 MG [18]): 51%
half-life [19]: 12.5 h
inhibition in vivo at 75 mg/kg (U-87 MG [20]): 81%
bioavailability [21]: 42%
pIC50 [3]: 6.95
Tmax [22]: 3.5 h
Cmax [23]: 25100 ng/mL
AUC(0-t) at 504 h [24]: 156 µg·h/mL
Cmax [25]: 44000 ng/mL
Tmax [26]: 1.8 min
AUC(0-inf) [27]: 427 µg·h/mL
ED50 (U-87 MG [28]; 504 h): 25 mg/kg
TGI (U-87 MG [28]; U-87MG ATCC): Dose-dependent effect
CL/F [29]: 0.333 mL/min/kg
pIC50 [10]: 7.55
AUC(0-inf) [30]: 510 µg·h/mL

SMILES: COc1cc2ncnc(Oc3ccc(Nc4nccc5[nH]c(C)c(-c6ccc(F)cc6)c(=O)c45)cc3F)c2cc1OC
pIC50 [1]: 6.64
pIC50 [3]: 6.34

The remaining lines, values ahead:

pIC50 [5]: 7.99
half-life [2]: 4.83 h
pIC50 [6]: 5.87
pIC50 [4]: 7.23
pIC50 [7]: 7.19
Ratio IC50 (Homo sapiens): 27.6
pIC50 [3]: 6.57
pIC50 [8]: 7.96
pIC50 [9]: 7.05
pIC50 [10]: 7.35
SMILES: COc1cc2ncnc(Oc3ccc(Nc4nccc5[nH]cc(-c6ccc(F)cc6)c(=O)c45)cc3F)c2cc1OC

pIC50 [1]: 7.44
pIC50 [3]: 7.01
SMILES: COCCOc1cc2c(Oc3ccc(Nc4nccc5[nH]cc(-c6ccc(F)cc6)c(=O)c45)cc3F)ncnc2cc1OC

pIC50 [1]: 6.71
pIC50 [3]: < 5.52
SMILES: COc1cc2ncnc(Oc3ccc(Nc4nccc5c4c(=O)c(-c4ccc(F)cc4)cn5CC(=O)c4ccccc4)cc3F)c2cc1OC

pIC50 [1]: 6.79
pIC50 [3]: < 5.52
SMILES: COCCn1cc(-c2ccc(F)cc2)c(=O)c2c(Nc3ccc(Oc4ncnc5cc(OC)c(OC)cc45)c(F)c3)nccc21

pIC50 [1]: 7.38
pIC50 [3]: 6.85
SMILES: COCCOc1cc2ncnc(Oc3ccc(Nc4nccc5[nH]cc(-c6ccc(F)cc6)c(=O)c45)cc3F)c2cc1OC
